In the library only some 1.5% were active in any assay of this set; here they are far more common.
TNF death inh: inhibitors of TNF-alpha induced necroptosis in Jurkat FADD-/- cells | hit rate 0.068% among 220,000 | Jurkat FADD-/- TNF necroptosis rescue, ATP luminescence, 24 h; 0 = TNF only, 100 = no-TNF cells | AID 463075 | activation (protection from cell death), % at 10 µM;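 active means activation, meaning protection from cell death, of at least 50% relative to plate controls; inactive means activation below 50%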;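 further: necroptosis triggered by 40 ng/mL TNF-alpha added together with compound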
Dynein transport: dynein cargo transport inhibition; 3617.4 mouse cells, GR-EGFP nuclear translocation imaging; test concentration mostly 20 µM; stimulated with dexamethasone, 1 µM; active compounds read low; z-score, hits read low; hit rate 0.47% among 220,000;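 active means plate z-score of nuclear minus cytoplasmic receptor signal below a set negative limit, without overly bright fluorescence or cell loss, cut at about -3.5 in these data, passing the limit was not always enough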;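 further: z-score of nuclear minus cytoplasmic ring GR-EGFP intensity difference per well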
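Also added: dexamethasone, 1.0 µM final. Medium: tet-free, stripped-serum medium. Detection: fixed, Hoechst-stained cells imaged at 10x for EGFP. Read-out: nuclear-to-cytoplasmic GR-EGFP distribution per well. Times: induction 48 h, compound 1 h, agonist 30 min.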
S1P4 agonist: agonists of human S1P4 receptor; O95977; S1P4-expressing cell line, agonist reporter assay; activation, % at 4.98 µM; hit rate 0.35% among 220,000; AID 1509; in the data active means activation above about 11%
L929 necroptosis: L929 zVAD cell death inhibition. L929 zVAD necroptosis rescue, ATP luminescence, 24 h; with zVAD 60 µM. hit rate 0.38% among 220,000. viability rescue, % at 10 µM;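 active means activation, scaled between plate controls, above about 75%, limit read from the data; inactive means activation under that limit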
TbHK1 inh: T. brucei hexokinase 1 inhibition; inhibition, % at 10 µM; hit rate 0.11% among 220,000; recombinant TbHK1, G6PDH-coupled NADH A340;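 active means inhibition of 50% or more in the single-dose primary screen; inactive means inhibition below 50%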
S1P4 antag: human S1P4 receptor antagonism; S1P4-expressing cells, antagonist mode, reporter read-out; inhibition, % at 4.98 µM; hit rate 0.26% among 220,000; in the data active means inhibition above about 29%
S1P4 ag conf: confirmation of human S1P4 receptor agonists | AID 1523 | S1P4 agonist cell-based reporter assay | hit rate 7% among 740 | activation, % at 4.98 µM | shares compounds with S1P4 agonist; in the data active means activation above about 12%
S1P1 ag: human S1P1 agonism as S1P4 agonist counter-screen; shares compounds with S1P4 agonist; S1P1 agonist cell-based assay, activation; activation, % at 4.98 µM; hit rate 4% among 740; AID 1563; in the data active means activation above about 21%
Target sequence (P21453 whole entry, looked up): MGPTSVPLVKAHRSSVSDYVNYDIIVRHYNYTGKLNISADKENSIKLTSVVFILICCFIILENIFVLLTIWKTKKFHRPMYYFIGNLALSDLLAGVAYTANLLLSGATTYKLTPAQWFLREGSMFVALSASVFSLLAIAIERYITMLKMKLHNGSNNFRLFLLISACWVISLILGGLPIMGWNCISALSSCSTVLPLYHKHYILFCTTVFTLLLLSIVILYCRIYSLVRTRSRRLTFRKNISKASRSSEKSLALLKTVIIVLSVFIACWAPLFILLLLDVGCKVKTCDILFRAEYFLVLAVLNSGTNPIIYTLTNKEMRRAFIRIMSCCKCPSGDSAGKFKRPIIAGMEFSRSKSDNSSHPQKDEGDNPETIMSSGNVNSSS
S1P4 antag conf: confirmation of human S1P4 receptor antagonists | shares compounds with S1P4 antag | S1P4-expressing cell line, antagonist mode, reporter read-out | inhibition, % at 4.98 µM | hit rate 71% among 520 | AID 1524; in the data active means inhibition above about 30%
S1P1 antagonist: counter-screen for S1P4 antagonists: antagonists of human S1P1; shares compounds with S1P4 antag; cell-based S1P1 antagonist counterscreen, inhibition; inhibition, % at 4.98 µM; hit rate 37% among 520; in the data active means inhibition above about 40%;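 further: receptor stimulated with S1P near its EC80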
Hits are given with their value; - = inactive; . = no result given.

SMILES	TNF death inh	Dynein transport	S1P4 agonist	L929 necroptosis	TbHK1 inh	S1P4 antag	S1P4 ag conf	S1P1 ag	others
Cc1cc2cc3c(cc2nc1SCC(=O)O)CCC3	-	-	42.7	-	-	-	-	-
c1ccc2c(c1)N1CCCN=C1N2CCN1CCCCC1	-	-	17.6	-	-	-	-	-
CC(Nc1ccc2c(c1)OCCO2)C(=O)N1c2ccccc2CC1C (configuration not stated)	-	-	15.5	-	-	-	29.3	-
Cc1cc(C(=O)CSc2nc3ccccc3c(=O)[nH]2)c(C)n1CC1CCCO1 (configuration not stated)	-	-	52.7	-	-	-	-	-
Cn1cc(C2CC(c3ccccc3)=NN2C(=O)c2ccccc2)c2ccccc21 (configuration not stated)	-	-	13	-	-	-	-	-
CCCCC(=O)NCCc1ccc(OC)cc1	-	-	25.5	-	-	-	-	-
CNC(=O)/C(C#N)=c1\s/c(=C/C(=O)OC)c(=O)n1-c1ccccc1	-	-	-	-	-	-	.	.
COc1cc([N+](=O)[O-])cc2sc(NC(=O)c3c(F)cccc3F)nc12	-	-	-	-	-	-	.	.
Cc1cccc(N=Cc2cc3c(cc2[N+](=O)[O-])OCO3)c1	-	-	16	-	-	-	-	-
Cc1cc(C)nc(SCc2nnc(SCC(=O)Nc3nc(-c4ccccc4)cs3)n2-c2ccccc2)n1	-	-	-	-	-	-	.	.
COc1cc(C(=O)Nc2ccc3c(c2)N(C(=O)CN2CCN(C)CC2)c2ccccc2CC3)cc(OC)c1OC	-	-	-	-	-	-	.	.
CC(C)Oc1cc2oc(=O)c3c(c2cc1Cl)CCC3	-	-	-	-	-	-	.	.
O=C(Nc1nccs1)c1ccccc1[N+](=O)[O-]	-	-	-	-	-	-	.	.
O=C(Nc1nnc(C2CC2)s1)c1ccc(S(=O)(=O)c2ccccc2)cc1	-	-	14.1	-	-	-	-	-
O=C(Nc1ccc(Cl)c(Cl)c1)Nc1nccs1	-	-	-	-	-	-	.	.
Cn1c(SCc2ccccc2F)nnc1-c1ccccn1	-	-	-	-	-	-	.	.
Cc1nc2ccc(NC(=O)c3nn(CC(C)C)c(=O)c4ccccc34)cc2s1	-	-	-	-	-	40	.	.	S1P4 antag conf=45;S1P1 antagonist=-
Cc1ccc(/C=N/NC(=O)c2cccnc2)s1	-	-	13	-	-	-	-	-
Nc1n[nH]c2cc(=O)n(-c3cccc(C(F)(F)F)c3)nc12	-	-	65.2	-	-	-	-	-
COc1ccc2c(c1)CC/C(=C\Nc1ccc3c(c1)OCO3)C2=O	-	-	-	-	-	-	.	.
C=CCn1c(COc2cc(C)ccc2C(C)C)nnc1SCC(=O)c1c(N)n(C)c(=O)n(C)c1=O	-	-	13	-	-	-	-	-
O=C(O)COc1ccccc1/C=N/NC(=O)CSc1nnc(-c2ccc(Cl)cc2)n1C1CCCCC1	-	-	-	-	-	-	.	.
O=C(NCc1ccccc1)N[C@@H](Cc1c[nH]c2ccccc12)C(=O)O	-	-	14	-	-	-	-	-
CCc1nnc(NC=C2C(=O)OC(C)(C)OC2=O)s1	-	-	18	-	-	-	-	-
CC(O)[C@H]1CNC(=O)C(=O)N1CC1(c2ccccc2)CC1 (some centres not stated)	-	-	.	-	-	.	.	.
SMILES	TNF death inh	Dynein transport	S1P4 agonist	L929 necroptosis	TbHK1 inh	S1P4 antag	S1P4 ag conf	S1P1 ag	others
O=C1CSC(c2ccccn2)N1c1ccc(Br)cc1 (configuration not stated)	-	-	-	-	-	-	.	.
CS(=O)(=O)c1ccc(C(=O)Nc2ccc(N3CCOCC3)cc2)c(Cl)c1	-	-	-	-	-	-	.	.
Cc1ccc(C(=O)N2N=C(CC(C)C)CC2(O)C(F)(F)F)o1 (configuration not stated)	-	-	-	-	-	-	.	.
c1ccc2c(c1)N1CCN=C1N2CCN1CCCCC1	-	-	-	-	-	-	.	.
COc1ccccc1-n1c(SCC(N)=O)nnc1-c1ccc(S(=O)(=O)N2CCCCC2)cc1	-	-	23	-	-	-	-	-
COCCNC(=O)/C(C#N)=c1\s/c(=C\c2ccccc2OC(F)F)c(=O)n1Cc1ccccc1	-	-	12.4	-	-	-	-	-
CC1C2=C(CC(C)(C)CC2=O)NC2=C1C(=O)CC(C)(C)C2	-	-	17.7	-	-	-	-	-
COc1ccccc1C(c1nnnn1C(C)(C)C)N1CCN(C(=O)c2ccco2)CC1 (configuration not stated)	-	-	-	-	-	-	.	.
Cc1ccc(CN2CCN(Cc3ccc(O)cc3)CC2CCO)o1 (configuration not stated)	-	-	-	-	-	-	.	.
COc1ccc(OC)c(/C=N/NC(=O)Cc2nc3ccccc3[nH]2)c1	-	-	11.5	-	-	-	-	-
COc1cc(C(F)(F)F)c(C(=O)N(C)Cc2ccc(Cl)c(Cl)c2)cn1	-	-	15	-	-	-	-	-
Cc1ccc(S(=O)(=O)N(C)C)cc1-n1c(SCC(=O)Nc2ccc(F)cc2)nc2ccccc2c1=O	-	-	11.0	-	-	-	-	-
COc1ccccc1N1C(=O)C2C(c3ccc(F)cc3)NN(C(=O)c3ccc(C)cc3)C2C1=O (configuration not stated)	-	-	-	-	-	-	.	.
COC(=O)CC(c1ccc(OC)c(OC)c1)c1ccc(OC)c(OC)c1	-	-	-	-	-	-	.	.
COc1cc(C(=O)NCc2nnc(SCC(=O)Nc3nccs3)o2)cc(OC)c1OC	-	-	12.6	-	-	-	-	-
Cc1ccc(NC(=O)c2ccc(OC(=O)CCN3C(=O)c4ccccc4C3=O)cc2)cc1	-	-	11.3	-	-	-	-	-
N#Cc1cc2c(=O)n3ccccc3nc2n(CCCN2CCOCC2)c1=O	-	-	-	-	-	-	.	.
CCC(C)NCCC(=O)Nc1ccc(Cl)c(S(=O)(=O)Nc2ccc(Cl)cc2)c1 (configuration not stated)	-	-	19	-	-	-	-	-
CN(C)c1ccc(/C=C(/C(=O)c2ccc(Cl)cc2Cl)n2cncn2)cc1	-	-	-	-	-	-	.	.
COC(=O)[C@H](CCSC)NS(=O)(=O)c1ccccc1Br	-	-	.	-	-	.	.	.

Screens as filed in PubChem BioAssay.
